Bioassay records from PubChem.
M18AAP inhibitor – PfM18AAP enzyme inhibition; recombinant PfM18AAP, H-Glu-NHMec fluorogenic cleavage; 1.2% of 290,000 active; inhibition, % at 7.35 µM;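 active = inhibition above the campaign mean inhibition over all tested compounds plus 3 SD, cut at about 28% in these data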;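 also: 0% = plate median of test compound wells and 100% = 2 mM ZnCl2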
m5-HT2A agonist – agonists of mouse serotonin 5-HT2A receptor (HTR2A); CHO-K1 mHTR2A beta-arrestin complementation, luminescence; percent of 30 µM serotonin response; 0.66% of 360,000 active; P35363; activation, % at 7.6 µM;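 active = activation above a run cutoff, the mean activation of all tested compounds plus 3 SD, cut at about 14% in these data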;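 also: 0% = plate median of compound wells and 100% = 30 µM serotonin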
HGIII-sPLA2 inh – Blocks human group III sPLA2 activity. Q9NZ20. QFRET BODIPY PC-A2 liposome hydrolysis, fluorescence. inhibition, % at 12.2 µM. 0.56% of 370,000 active;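 active = inhibition above mean plus 3 SD of compounds lying within the high and low control bounds, cut at about 19% in these data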;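 also: 0% = median of test compound wells and 100% = no enzyme DMSO wells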
Target sequence (Q9NZ20 whole entry, looked up): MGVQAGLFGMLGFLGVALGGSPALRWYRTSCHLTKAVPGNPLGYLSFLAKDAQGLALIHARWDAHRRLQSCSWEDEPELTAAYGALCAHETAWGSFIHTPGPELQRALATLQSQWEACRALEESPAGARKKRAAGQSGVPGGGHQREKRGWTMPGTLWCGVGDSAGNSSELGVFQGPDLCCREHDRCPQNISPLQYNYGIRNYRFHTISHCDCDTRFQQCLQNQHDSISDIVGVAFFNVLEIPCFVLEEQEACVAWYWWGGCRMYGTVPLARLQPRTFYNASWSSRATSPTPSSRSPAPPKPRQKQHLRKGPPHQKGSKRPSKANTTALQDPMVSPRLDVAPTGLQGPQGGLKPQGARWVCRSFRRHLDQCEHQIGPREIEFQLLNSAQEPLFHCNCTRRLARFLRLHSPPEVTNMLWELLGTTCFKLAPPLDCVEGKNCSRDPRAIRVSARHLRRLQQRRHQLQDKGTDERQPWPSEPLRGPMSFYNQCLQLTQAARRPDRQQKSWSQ
Lipid droplet – hepatic lipid droplet formation modulation. AID 1656. AML12 mouse hepatocytes, oleate lipid droplets, BODIPY imaging. inhibition, % at 6.5 µM. 0.4% of 240,000 active;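 active = lipid droplet intensity inhibited by at least 50%, with more than 500 cells counted; inconclusive = wells with under 300 cells, treated as cytotoxic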
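material = mouse AML12 hepatocyte cell line, fixed after treatment | also added = 100 µM oleic acid challenge | doses = compound at 6.5 µM only | schedule = overnight exposure | technique = Image-based BODIPY and DAPI two-channel analysis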
NRP1-CendR mod – NRP-1/CendR interaction modulation; FAM-RPARPAR peptide binding to NRP-1, fluorescence polarization; inhibition, % at 25 µM; 0.85% of 360,000 active;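 active = inhibition or corrected inhibition above about 18%, plus a signal ratio from 0.5 to 1.5, limit read from the data, passing the limit was not always enough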
Arrestin-AP2 inh – blocks beta-arrestin peptide binding to AP2 adaptin | FITC-arrestin peptide / GST-AP2 beads, flow cytometry; AP2 beta2 appendage carries R879A mutation | inhibition, % at 10 µM | 0.31% of 340,000 active;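 active = inhibition above a set limit, near 3 SD of compounds lacking own fluorescence, cut at about 54% in these data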;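 also: plate controls were DMSO wells for no effect and 5 µM unlabelled arrestin peptide for full effect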
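test system = AP2 appendage R879A on GSH beads | buffer or medium = PBS plus Tween 20 (0.05%) and BSA (0.1%) | incubation = 12 min plus 1 h, RT | detection = bead flow cytometry, FITC channel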
Arr-AP2 CP1 – human beta-arrestin and AP2 interaction inhibition, cherry pick; 2% of 1,300 active; AID 504908; inhibition, % at 10 µM; GST-AP2 beads, FITC arrestin peptide binding, flow cytometry; GST-fused beta2-adaptin appendage, R879A mutant; shares compounds with Arrestin-AP2 inh;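 active = inhibition above a set limit, roughly 3 SD of non-fluorescent compound noise, cut at about 38% in these data; inactive = inhibition at or below that limit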;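 also: loss of bead fluorescence from 50 nM FITC arrestin peptide bound to appendage; 0% = negative control wells and 100% = excess unlabelled arrestin peptide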
GST GSH counter – disrupts GST binding to glutathione beads, arrestin-AP2 artifact. shares compounds with Arrestin-AP2 inh. GST-fluorescein binding to GSH beads, fluorescence, counter-screen. inhibition, % at 10 µM. 2% of 1,300 active;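 active = inhibition above 50%, about 3 SD of the inhibition seen with non-fluorescent compounds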;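 also: fluorescein maleimide labelled GST captured on 4 micron glutathione beads; higher means more loss of bead fluorescence from quenching or blocked binding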
Active calls of the source: *; ? = inconclusive; / = no result given. Only some compounds are listed: those with a hit (about 3.3% of all), similar ones and a draw of the others.

SMILES	M18AAP inhibitor	m5-HT2A agonist	HGIII-sPLA2 inh	Lipid droplet	NRP1-CendR mod	Arrestin-AP2 inh	Arr-AP2 CP1	GST GSH counter
O=C(COC(=O)c1ccc(Br)o1)Nc1ccc(N2CCOCC2)cc1	/	0	-2	/	-9	12	/	/
Cc1ccc(C2CC(c3cccs3)=NN2C(=O)CSc2nc3ccccc3o2)cc1 (stereo not given)	4	3	-8	35	8	62*	-1	-7
CCc1ccc(CN(C(=O)c2ccco2)C2CCS(=O)(=O)C2)cc1 (stereo not given)	-2	11	1	-7	-3	67*	-15	-1
COC(=O)[C@H](CC(C)C)N(CCc1cn(Cc2ccccc2)nn1)S(=O)(=O)c1ccccc1Br	/	/	-18	/	/	/	/	/
Cc1cccc(NC(=O)CN2CCc3cc4c(cc3C2)OCCCO4)c1	20	-7	-1	-26	10	6	/	/
CC(C)c1nnc(NC(=O)c2ccc3c(c2)OCO3)s1	4	3	0	3	-9	-5	/	/
O=S1(=O)CC2c3ccc(F)cc3CN2CN1C1CCCC1 (stereo not given)	/	/	17	/	/	/	/	/
CCC(=O)NC1=C(Cl)C(=O)C(NC(=O)CC)=C(Cl)C1=O	-38	12	-1	-2	-3	66*	61*	6
S=C(NCc1ccco1)Nc1ccccn1	10	1	4	-8	-7	-3	/	/
O=C(CCl)N=c1sccn1Cc1ccccc1Cl	3	2	-2	?	-7	-1	/	/
Cc1c(O)cnc2nn(-c3ccccc3)c(=N)n12	/	-3	12	/	13	/	/	/
O=C1C(NS(=O)(=O)c2ccc(Br)cc2)=C(N2CCCCC2)C(=O)c2ccccc21	18	-4	10	19	7	-5	/	/
COCCN1C[C@@H](CO)O[C@@H](n2cnc3c(N4CCOCC4)ncnc32)C1	/	5	1	/	0	/	/	/
CC1Cc2ccccc2N1C(=O)Cn1cc(C(F)(F)F)ccc1=O (stereo not given)	/	1	-4	/	-4	/	/	/
CN(C)CCNC(=O)Cn1ccc2cc(S(=O)(=O)N3CCCCCC3)ccc21	2	-6	-5	-11	-4	-5	/	/
CC(C)(C)NC(=O)NC(=O)CN1CCCCCCC1	10	2	-3	9	7	62*	-12	-4
CCC(C)[C@H](NC(=O)OC(C)(C)C)C(=O)N[C@@H](Cc1ccccc1)C(=O)OC (stereo not given in full)	/	/	6	/	/	/	/	/
COC(=O)[C@]12C[C@H](CC(=O)NCCCN3CCCC3=O)C(=O)N(Cc3ccccc3)C1=C[C@H](COCc1ccccc1)O[C@@H]2C	/	/	2	/	/	/	/	/
O=C(NCCc1cccc(F)c1)C1CCC(=O)N(CCCc2ccccc2)C1 (stereo not given)	0	11	-1	3	-3	62*	-5	-11
O=C(COC(=O)/C=C/c1cccc(C(F)(F)F)c1)Nc1cccc2ccccc12	-7	5	7	0	-3	91*	-11	-2
CCOC(=O)C1=C(COC(=O)Cc2ccc(Cl)cc2)NC(=O)NC1C (stereo not given)	/	2	-12	/	3	4	9	1
COc1ccc(CC(=O)NNC2=Nc3cccc4cccc2c34)cc1	6	-9	14	5	-29	58*	2	-3
CC[C@H](CO)Oc1cc(NCc2cccc(N)c2)c2ncn(C(C)C)c2c1	/	-1	12	/	-6	/	/	/
O=C(N/N=C/c1ccccc1)c1ccc2c(c1)OCO2	0	-4	11	-3	3	-6	/	/
COc1cccc(NC(=S)NC2CC(C)CC(C)(C)C2)c1 (stereo not given)	/	12	-1	/	1	/	/	/
SMILES	M18AAP inhibitor	m5-HT2A agonist	HGIII-sPLA2 inh	Lipid droplet	NRP1-CendR mod	Arrestin-AP2 inh	Arr-AP2 CP1	GST GSH counter
CCOc1ccc(N(CC(=O)Nc2c(C)n(C)n(-c3ccccc3)c2=O)S(=O)(=O)c2ccc3c(c2)N(C(=O)C2CCC2)CC3)cc1	/	/	-4	/	/	/	/	/
Cc1cc(/C=C2/NC(=O)N(Cc3ccccc3F)C2=O)c(C)n1-c1ccccn1	2	-3	4	-10	0	88*	-7	72*
CC(C)C[C@H](NC(=O)c1ccc(Cl)cc1Cl)C(=O)N1CCC[C@H]1C(=O)NCc1ccccc1	/	/	3	/	/	/	/	/
CC12CCC(=O)N1C(C(=O)OCC(=O)Nc1cccc(Br)c1)CS2 (stereo not given)	-4	-5	-2	2	-7	-20	1	-4
S=c1[nH]nc(CN2CCCCC2)n1-c1ccc(Cl)cc1	13	2	-4	11	-2	2	/	/
CCN(C(=O)COC(=O)CCCOc1ccc(Cl)cc1C)c1c(N)n(Cc2ccccc2)c(=O)[nH]c1=O	/	5	2	/	3	5	/	/
CN(C)c1ccc(/C=N/NC(=O)C(O)(c2ccccc2)c2ccccc2)o1	27	5	-7	-12	-33	61*	-9	-2
CC1=C(C(=O)OCC2CCCO2)C(c2ccccc2Cl)NC(=O)N1 (stereo not given)	1	7	4	7	6	-4	/	/
COC(=O)[C@]12C[C@H](CC(=O)N3CCN(C(=O)c4ccco4)CC3)C(=O)N(Cc3ccccc3)C1=C[C@H](C1CCCC1)O[C@@H]2C	/	/	-12	/	/	/	/	/
CCOC(=O)C1(Cc2cccc(Cl)c2)CCCN(C(=O)CN2C(=O)CSC2=O)C1 (stereo not given)	-1	5	-33	-12	9	62*	-7	-6
CCSc1nnc(NC(=O)Cc2cc(OC)c(OC)c(OC)c2)s1	3	4	-2	11	4	-22	/	/
CCOC(=O)N1CCN(C(=O)CCSCCc2ccncc2)CC1	-1	-2	4	/	-1	57*	-5	-6
Cc1nn(Cc2ccc(Cl)cc2Cl)c(Cl)c1/C=C/C(=O)OCC(=O)NCC(F)(F)F	-2	0	9	-7	0	81*	-4	-8
Cc1ccc2c(c1)-c1c(cnn1CC(=O)NCCc1ccccc1F)CO2	/	/	0	/	/	/	/	/
CCCC[C@H](C(=O)N(C)c1cccc(OC)c1)[C@@H](O)c1ccc(Cl)cc1	/	/	-1	/	/	/	/	/
